In ChEMBL document CHEMBL1811868, “Structure-activity relationship of 2-hydroxy-2-aryl-2,3-dihydro-imidazo[1,2-a]pyrimidinium salts and 2N-substituted 4(5)-aryl-2-amino-1H-imidazoles as inhibitors of biofilm formation by Salmonella Typhimurium and Pseudomonas aeruginosa” (Bioorg Med Chem, 2011):
Activity calls are given as the source filed them.

Experiments:
Salmonella typhimurium [1] = test: Antimicrobial activity against Salmonella Typhimurium ATCC 14028 assessed as inhibition of biofilm formation after 24 hrs by spectrophotometry; type: functional, organism-based, Salmonella enterica subsp. enterica serovar Typhimurium; settings: Salmonella enterica, ATCC 14028, 24 h
Procedure, shortened: (§1)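 Static peg-lid biofilm prevention assay. Twofold serial dilutions in TSB diluted 1/20, 2–3 repeats per compound. Overnight S. Typhimurium ATCC14028 (LB-grown) or P. aeruginosa PA14 (TSB-grown) cultures were diluted 1:100, giving ~10^6 cells/well, then incubated 24 h at 25 °C without shaking. Pegs were PBS-washed, stained 30 min with 0.1% crystal violet, extracted with 30% acetic acid and read at OD570. IC50 was fitted from the concentration gradient.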

Pseudomonas aeruginosa [2] = test: Antimicrobial activity against Pseudomonas aeruginosa PA14 assessed as inhibition of biofilm formation after 24 hrs by spectrophotometry; type: functional, organism-based; settings: PA14, 24 h; procedure, shortened: as §1
Pseudomonas aeruginosa [3] = test: Antimicrobial activity against Pseudomonas aeruginosa PA14 assessed as inhibition of planktonic cell growth at IC50 after 24 hrs by […]; type: functional, organism-based
Procedure, shortened: (§2)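 Planktonic growth was followed by Bioscreen growth curves, not by crystal violet. Overnight cultures were diluted 1:200 in TSB 1/20 and received compound serially diluted in DMSO or EtOH, in triplicate, with solvent controls. Plates were shaken at 25 °C for at least 24 h, reading A600 every 15 min.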

Pseudomonas aeruginosa [4] = test: Antimicrobial activity against Pseudomonas aeruginosa PA14 assessed as inhibition of planktonic cell growth at 40 uM after 24 hrs by […]; type: functional, organism-based; procedure, shortened: as §2
Salmonella typhimurium [5] = test: Antimicrobial activity against Salmonella Typhimurium ATCC 14028 assessed as inhibition of planktonic cell growth at IC50 after 24 hrs by […]; type: functional, organism-based; settings: Salmonella enterica subsp. enterica serovar Typhimurium; procedure, shortened: as §2
Salmonella typhimurium [6] = test: Antimicrobial activity against Salmonella Typhimurium ATCC 14028 assessed as inhibition of planktonic cell growth at 40 uM after 24 hrs by […]; type: functional, organism-based; settings: Salmonella enterica subsp. enterica serovar Typhimurium; procedure, shortened: as §2
Pseudomonas aeruginosa [7] = test: Antimicrobial activity against Pseudomonas aeruginosa PA14 assessed as inhibition of planktonic cell growth at 80 uM after 24 hrs by […]; type: functional, organism-based; procedure, shortened: as §2

Row | Compound | IC50 (Salmonella typhimurium [1]) | IC50 (Pseudomonas aeruginosa [2]) | growth inhibition (GI) (Pseudomonas aeruginosa [3]) | growth inhibition (GI) (Pseudomonas aeruginosa [4]) | growth inhibition (GI) (Salmonella typhimurium [5]) | growth inhibition (GI) (Salmonella typhimurium [6]) | growth inhibition (GI) (Pseudomonas aeruginosa [7])
1 | CNc1ncc(-c2ccc(F)cc2)[nH]1 | 102 µM | 25.2 µM | inactive | inactive |  |  | 
2 | CCCCCCCCN1c2nccc[n+]2C[C@@]1(O)c1ccc(Cl)cc1 | 7 µM | 15.7 µM | Active |  | Active |  | 
3 | O=[N+]([O-])c1ccc(-c2cnc(NC3CCCCC3)[nH]2)cc1 | 36.7 µM | 25 µM |  |  | inactive | inactive | 
4 | CCCCCN1c2nccc[n+]2C[C@@]1(O)c1ccc(Br)cc1 | 1.7 µM | 4.2 µM | inactive | inactive | inactive | inactive | 
5 | O[C@@]1(c2ccc(Cl)cc2)C[n+]2cccnc2N1C1CCCCCCCCCCC1 | 5.6 µM | 6.8 µM | Active |  | Active |  | 
6 | CCCCCCCCCCN1c2nccc[n+]2C[C@@]1(O)c1ccc(Cl)cc1 | 51.3 µM | 83.3 µM | Active |  | Active |  | 
7 | CC(C)CN1c2nccc[n+]2C[C@@]1(O)c1ccc(Cl)c(Cl)c1 | 8 µM |  |  |  | inactive | Active | 
8 | O=[N+]([O-])c1ccc([C@]2(O)C[n+]3cccnc3N2C2CCCCCCCCCCC2)cc1 | < 6.3 µM | 5.4 µM | Active |  | Active |  | 
9 | CC(C)CN1c2nccc[n+]2C[C@@]1(O)c1ccc(Cl)cc1 | 31.4 µM | 83.4 µM |  |  | inactive | inactive | 
10 | CNc1ncc(-c2ccc([N+](=O)[O-])cc2)[nH]1 | 170 µM | 56.1 µM | inactive |  |  |  | inactive
11 | CCCCCCCCCCN1c2nccc[n+]2C[C@@]1(O)c1ccc(OC)cc1 | 18.6 µM |  |  |  | Active |  | 
12 | O[C@@]1(c2ccccc2)C[n+]2cccnc2N1C1CCCCCC1 | 84.2 µM | 191 µM | inactive |  | inactive |  | 
13 | O[C@@]1(c2ccc(Cl)cc2)C[n+]2cccnc2N1C1CCCCCCC1 | 12.6 µM | 22.7 µM | Active |  | Active |  | 
14 | CCCCCCCCCCN1c2nccc[n+]2C[C@@]1(O)c1ccccc1 | 15 µM | 29.9 µM | Active |  | Active |  | 
15 | Clc1ccc(-c2cnc(NC3CCCC3)[nH]2)cc1 | 4.4 µM | 13.5 µM | inactive | inactive | inactive | inactive | 
16 | CCCCCCCCN1c2nccc[n+]2C[C@@]1(O)c1ccc([N+](=O)[O-])cc1 | 6.6 µM | 12.1 µM | Active |  | Active |  | 
17 | CCCCNc1ncc(-c2ccccc2)[nH]1 | 25.3 µM | 31.8 µM |  |  | inactive | inactive | 
18 | CCCCCCCCCN1c2nccc[n+]2C[C@@]1(O)c1ccccc1 | 8.3 µM | 26.8 µM | Active |  | Active |  | 
19 | O[C@@]1(c2ccc(F)cc2)C[n+]2cccnc2N1Cc1ccc2c(c1)OCO2 | 17.2 µM |  |  |  | inactive | inactive | 

Row | Compound | IC50 (Salmonella typhimurium [1]) | IC50 (Pseudomonas aeruginosa [2]) | growth inhibition (GI) (Pseudomonas aeruginosa [3]) | growth inhibition (GI) (Pseudomonas aeruginosa [4]) | growth inhibition (GI) (Salmonella typhimurium [5]) | growth inhibition (GI) (Salmonella typhimurium [6]) | growth inhibition (GI) (Pseudomonas aeruginosa [7])
20 | CC(C)CNc1ncc(-c2ccc([N+](=O)[O-])cc2)[nH]1 | 3.8 µM | 22.9 µM | inactive |  | inactive | inactive | 
21 | Fc1ccc(-c2cnc(NCc3ccc4c(c3)OCO4)[nH]2)cc1 | 66.6 µM | 456 µM |  |  | inactive |  | 
22 | Clc1ccc(-c2cnc(NCc3ccccc3)[nH]2)cc1 | 30.7 µM | 26.3 µM | inactive | inactive | inactive | inactive | 
23 | CCCCCCCCN1c2nccc[n+]2C[C@@]1(O)c1ccccc1 | 9.8 µM | 14.4 µM | Active |  | Active |  | 
24 | CCCCCCN1c2nccc[n+]2C[C@@]1(O)c1ccc([N+](=O)[O-])cc1 | 54.7 µM | 12.4 µM | Active |  | Active |  | 
25 | CCCCN1c2nccc[n+]2C[C@@]1(O)c1ccc(Cl)cc1 | 29.7 µM | 24.9 µM | inactive | inactive | inactive | inactive | 
26 | CCCCCCCCCCN1c2nccc[n+]2C[C@@]1(O)c1ccc([N+](=O)[O-])cc1 | 9.9 µM | 22.3 µM | Active |  | Active |  | 
27 | O[C@@]1(c2ccc3c(c2)OCO3)C[n+]2cccnc2N1Cc1ccc2c(c1)OCO2 | 53.7 µM |  |  |  | inactive |  | 
28 | O=[N+]([O-])c1cccc(-c2cnc(NC3CCCCC3)[nH]2)c1 | 630 µM | 4.4 µM | inactive | inactive |  |  | 
29 | CCCCCN1c2nccc[n+]2C[C@@]1(O)c1ccc(Cl)cc1 | 32.6 µM | 164 µM | Active |  | inactive | inactive | 
30 | CCCCCCCCCN1c2nccc[n+]2C[C@@]1(O)c1ccc(Cl)cc1 | 18.3 µM | 20.2 µM | Active |  | Active |  | 
31 | CC(C)CN1c2nccc[n+]2C[C@@]1(O)c1ccc(Br)cc1 | 5.2 µM | 6.3 µM | inactive | inactive | inactive | Active | 
32 | CCCCNc1ncc(-c2ccc([N+](=O)[O-])cc2)[nH]1 | 702 µM | > 800 µM |  |  |  |  | 
33 | O[C@@]1(c2ccc(I)cc2)C[n+]2cccnc2N1Cc1ccccc1 | 36.7 µM |  |  |  | inactive | inactive | 
34 | CCNc1ncc(-c2ccc([N+](=O)[O-])cc2)[nH]1 | 171 µM | 104 µM |  |  |  |  | 
35 | CCCCCCCN1c2nccc[n+]2C[C@@]1(O)c1ccccc1 | 23.4 µM | 25.5 µM | Active |  | Active |  | 
36 | COc1cccc(CNc2ncc(-c3ccc([N+](=O)[O-])cc3)[nH]2)c1 | 19.1 µM | 3.7 µM | inactive | inactive | inactive | inactive | 
37 | CN1c2nccc[n+]2C[C@@]1(O)c1ccc(Cl)cc1 | 225 µM | 170 µM |  |  |  |  | 
38 | O[C@@]1(c2ccccc2)C[n+]2cccnc2N1C1CCC1 | 493 µM | > 400 µM |  |  |  |  | 
